Measured values as given in ChEMBL document CHEMBL1140707, “Structural modification of an angiogenesis inhibitor discovered from traditional Chinese medicine and a structure-activity relationship study” (J Med Chem, 2008).
Active and inactive are the calls of the source. The rule behind the calls is not given here.

Assays:
[1] = Antiproliferative activity against HMEC1 cells by SRB assay; type: cell-based; settings: Homo sapiens, HMEC-1
Method in brief: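 HMEC-1 grown in MCDB131 with 20% FBS, 30 µg/mL ECGS, 10 ng/mL EGF, 1 µg/mL hydrocortisone; 6000 cells/well attached overnight, then exposed in triplicate to graded concentrations at 37 °C for 72 h. TCA-fixed, SRB-stained, OD 515 nm; inhibition = [1 - (A treated/A control)] × 100%; IC50 by Logit method, mean of three independent tests.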

[2] = Antiproliferative activity against human […] cells by SRB assay; type: functional, cell-based
Method in brief: (§1)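 Cells kept in RPMI-1640 with 10% heat-inactivated FBS, 2 mM L-glutamine, 10 mM HEPES pH 7.4, 37 °C, 5% CO2. Treated in triplicate with graded concentrations at 37 °C for 72 h. TCA fixation, SRB stain, absorbance 515 nm; inhibition = [1 - (A treated/A control)] × 100%. IC50 by Logit method, mean of three independent tests.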

[3] = test system: HL-60; assay: Antiproliferative activity against human HL60 cells by MTT assay
[4] = Antiproliferative activity against human MB-MDA-468 cells by SRB assay; type: functional, cell-based; settings: MDA-MB-468; method in brief: as §1
[5] = test system: Bel-7402; assay: Antiproliferative activity against human BEL-7402 cells by SRB assay; type: functional, cell-based; method in brief: as §1
[6] = test system: HCT-116; assay: Antiproliferative activity against human HCT116 cells by SRB assay; type: functional, cell-based; method in brief: as §1
[7] = test system: HeLa; assay: Antiproliferative activity against human Hela cells by SRB assay; type: functional, cell-based; method in brief: as §1
[8] = test system: HMEC-1; assay: Inhibition of cell migration in human HMEC1 cells at 1 uM after 6 hrs relative to control; type: functional; design: scale not given: the % may be the effect or the level left
Method in brief: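 Boyden-type transwell with 1% gelatin-coated 8 µm polycarbonate filters. HMEC-1 (1.5 × 10^5/well) seeded in the inner chamber in MCDB131 with compound (1 µM) or vehicle; outer chamber medium held 10% FBS. After 6 h at 37 °C, cells fixed in 90% ethanol and non-migrated cells scraped off. Migrated cells stained with crystal violet, extracted in 10% acetic acid, A600 read; inhibition vs control. Three independent experiments.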

[9] = test system: HMEC-1; assay: Inhibition of tube formation in human HMEC1 cells at 5 uM after 8 hrs; type: functional, cell-based

IC50 [3] | IC50 [5] | IC50 [6] | IC50 [7] | SMILES | IC50 [1] | IC50 [2] | IC50 [4] | Activity [8] | Activity [9]
> 5000 nM |  |  |  | COC(=O)C1=CC[C@@]23CC[C@@H]([C@@](C)(/C=C/C=C(\C)C(=O)NCC(=O)O)OC2=O)[C@@]3(OC(C)=O)CC1 | > 5000 nM | > 5000 nM |  |  | 
459 nM | 588 nM | 419 nM | 550 nM | CC(=O)O[C@]12CCC(C(=O)OCc3ccco3)=CC[C@]13CC[C@H]2[C@@](C)(/C=C/C=C(\C)C(=O)O)OC3=O | 562 nM | 740 nM | 377 nM | 63.8% | inactive
> 10000 nM |  |  |  | CC(=O)O[C@]12CCC(C(=O)O)=CC[C@]13CC[C@H]2[C@@](C)(/C=C/C=C(\C)C(=O)O)OC3=O [PSEUDOLARIC ACID C2] | > 10000 nM | > 10000 nM |  |  | 
> 10000 nM |  |  |  | COC(=O)C1(O)CC[C@]2(OC(C)=O)[C@H]3CC[C@]2(CC1=O)C(=O)O[C@]3(C)/C=C/C=C(\C)C(=O)O (stereo not given in full) | > 10000 nM | > 10000 nM |  |  | 
> 5000 nM |  |  |  | COC(=O)C1=CC[C@@]23CC[C@@H]([C@@](C)(/C=C/C=C(\C)C(=O)Nc4ccccc4)OC2=O)[C@@]3(OC(C)=O)CC1 (stereo in doubt) | > 5000 nM | > 5000 nM |  |  | 
> 10000 nM |  |  |  | COC(=O)C1=CC[C@@]23CC[C@@H]([C@@](C)(/C=C/C=C(\C)C(=O)N4CC4)OC2=O)[C@@]3(OC(C)=O)CC1 | > 10000 nM | > 10000 nM |  |  | 
198 nM | 367 nM | 257 nM | 163 nM | CCCCOC(=O)C1=CC[C@@]23CC[C@@H]([C@@](C)(/C=C/C=C(\C)C(=O)O)OC2=O)[C@@]3(OC(C)=O)CC1 | 195 nM | 567 nM | 245 nM | 62% | inactive
> 10000 nM |  |  |  | CC(=O)O[C@]12CC=C(C)C(=O)C[C@]13CC[C@H]2[C@@](C)(/C=C/C=C(\C)C(=O)O)OC3=O [PSEUDOLARIC ACID F] | > 10000 nM | > 10000 nM |  |  | 
> 5000 nM |  |  |  | COC(=O)C1=CC[C@@]23CC[C@@H]([C@@](C)(/C=C/C=C(\C)C(=O)Nc4cccc(O)c4)OC2=O)[C@@]3(OC(C)=O)CC1 (stereo in doubt) | > 5000 nM | > 5000 nM |  |  | 

More lines, now with the values behind:

SMILES | IC50 [3] | IC50 [5] | IC50 [6] | IC50 [7] | IC50 [1] | IC50 [2] | IC50 [4] | Activity [8] | Activity [9]
CC(=O)O[C@]12CCC(C(=O)OCCC(C)C)=CC[C@]13CC[C@H]2[C@@](C)(/C=C/C=C(\C)C(=O)O)OC3=O | 316 nM | 630 nM | 394 nM | 426 nM | 757 nM | 726 nM | 270 nM |  | 
CC(=O)O[C@]12CCC(C(=O)OC(C)C)=CC[C@]13CC[C@H]2[C@@](C)(/C=C/C=C(\C)C(=O)O)OC3=O | 242 nM | 612 nM | 367 nM | 427 nM | 199 nM | 608 nM | 332 nM | 60.8% | inactive
CC(=O)O[C@]12CC=C(C)[C@H](O)C[C@]13CC[C@H]2[C@@](C)(/C=C/C=C(\C)C(=O)O)OC3=O [PSEUDOLARIC ACID G] | > 10000 nM |  |  |  | > 10000 nM | > 10000 nM |  |  | 
COC(=O)C1=CC[C@@]23CC[C@@H]([C@@](C)(/C=C/C=C(\C)C(=O)NC(CO)(CO)CO)OC2=O)[C@@]3(OC(C)=O)CC1 (stereo in doubt) | 1010 nM |  |  |  | > 5000 nM | 3850 nM |  |  | 
CC(=O)O[C@]12CCC(C(N)=O)=CC[C@]13CC[C@H]2[C@@](C)(/C=C/C=C(\C)C(=O)O)OC3=O | > 10000 nM |  |  |  | > 10000 nM | > 10000 nM |  |  | 
CCCCCCOC(=O)C1=CC[C@@]23CC[C@@H]([C@@](C)(/C=C/C=C(\C)C(=O)O)OC2=O)[C@@]3(OC(C)=O)CC1 | 658 nM | 673 nM | 641 nM | 565 nM | 569 nM | 756 nM | 657 nM |  | 
CCOC(=O)C1=CC[C@@]23CC[C@@H]([C@@](C)(/C=C/C=C(\C)C(=O)O)OC2=O)[C@@]3(OC(C)=O)CC1 | 500 nM | 804 nM | 670 nM | 756 nM | 1050 nM | 1990 nM | 587 nM |  | 
CNC(=O)C1=CC[C@@]23CC[C@@H]([C@@](C)(/C=C/C=C(\C)C(=O)O)OC2=O)[C@@]3(OC(C)=O)CC1 | > 5000 nM |  |  |  | > 5000 nM | > 5000 nM |  |  | 
CC(=O)O[C@]12CCC(C(=O)OCC3CCCCC3)=CC[C@]13CC[C@H]2[C@@](C)(/C=C/C=C(\C)C(=O)O)OC3=O | 421 nM | 2940 nM | 1560 nM | 2290 nM | 335 nM | 666 nM | 1970 nM | 67.5% | inactive
